# Data published in ChEMBL document CHEMBL5678814, “Novel Mps1 Kinase Inhibitors with Potent Antitumor Activity” (Mol Cancer Ther, 2016).
# Columns and labels:
# [1] = Synergistic antitumor activity against human MAXF 1384 cells xenografted female athymic NMRI mouse model assessed as MTD at 2 mg/kg,po administered twice daily intermittent for 2 days on/5 days off measured after 48 hrs treatment in the presence of paclitaxel relative to control; type: functional; conditions: time 9 day
# [2] = Volume of distribution at steady state in male CD1 mouse plasma at 0.5 mg/kg, iv measured after 24 hrs by LC/-MS/MS analysis; type: ADME, organism-based; conditions: read-out: Vdss
# In short: (§1)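 Male CD1 mice received a single iv bolus of 0.5 mg/kg in 1% DMSO/99% plasma. Plasma was sampled at 2, 5, 15, 30 and 45 min and at 1, 2, 4, 6, 8 and 24 h, precipitated with ice-cold acetonitrile (1:5), and supernatants were run by LC/MS-MS. Parameters were estimated from plasma concentration data, with AUC by the log-linear trapezoidal rule.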
# [3] = Oral bioavailability in female NMRI mouse plasma at 1 mg/kg measured after 24 hrs by LC/-MS/MS analysis
# CAL-33 = assay: Antiproliferative activity against human CAL-33 cells assessed as cell growth inhibition incubated for 96 hrs by crystal violet staining; conditions: CAL-33, 96 h
# [4] = Tmax in male Wistar rat plasma at 0.5 mg/kg, po measured after 24 hrs by LC/-MS/MS analysis; type: ADME, organism-based
# In short: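 Male Wistar rats given 0.5 mg/kg orally. Plasma collected from 8 min to 24 h, precipitated with ice-cold acetonitrile (1:5), and analysed by LC/MS-MS. Cmax and Tmax read directly from concentration–time profiles.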
# FaDu = assay: Antiproliferative activity against human FaDu cells assessed as cell growth inhibition incubated for 96 hrs by crystal violet staining
# NCI-H28 = assay: Antiproliferative activity against human NCI-H28 cells assessed as cell growth inhibition incubated for 96 hrs by crystal violet staining; conditions: NCI-H28, 96 h
# [5] = biological target: Serine/threonine-protein kinase BRSK2 (Homo sapiens, UniProt Q8IWQ3); assay: Binding affinity to BRSK2 (unknown origin) assessed as dissociation constant
# Sequence of Serine/threonine-protein kinase BRSK2 (Q8IWQ3 whole entry): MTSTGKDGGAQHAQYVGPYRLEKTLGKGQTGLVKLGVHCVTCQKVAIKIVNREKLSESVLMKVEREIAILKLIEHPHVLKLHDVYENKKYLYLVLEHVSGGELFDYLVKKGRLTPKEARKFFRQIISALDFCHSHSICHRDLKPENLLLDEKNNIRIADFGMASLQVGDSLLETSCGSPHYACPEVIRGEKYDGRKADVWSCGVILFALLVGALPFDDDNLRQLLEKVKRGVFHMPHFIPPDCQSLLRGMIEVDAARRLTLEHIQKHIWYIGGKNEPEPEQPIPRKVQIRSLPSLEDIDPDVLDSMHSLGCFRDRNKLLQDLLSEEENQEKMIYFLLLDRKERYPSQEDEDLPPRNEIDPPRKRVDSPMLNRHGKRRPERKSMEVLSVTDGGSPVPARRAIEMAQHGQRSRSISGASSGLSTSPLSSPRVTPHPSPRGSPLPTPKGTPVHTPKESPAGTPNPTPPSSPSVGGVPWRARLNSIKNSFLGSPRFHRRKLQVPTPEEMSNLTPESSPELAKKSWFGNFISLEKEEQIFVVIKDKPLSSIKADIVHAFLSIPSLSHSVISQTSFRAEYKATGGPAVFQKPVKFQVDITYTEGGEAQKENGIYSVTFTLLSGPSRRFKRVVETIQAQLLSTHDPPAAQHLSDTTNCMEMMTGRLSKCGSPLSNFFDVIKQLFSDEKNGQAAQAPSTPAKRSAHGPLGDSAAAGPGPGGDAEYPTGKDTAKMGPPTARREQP
# RT-112 = assay: Antiproliferative activity against human RT-112 cells assessed as cell growth inhibition incubated for 96 hrs by MTS assay; type: functional, cell-based; conditions: RT-112, 96 h
# Misshapen-like kinase 1 = Misshapen-like kinase 1 (Homo sapiens, UniProt Q8N4C8); assay: Binding affinity to MINK (unknown origin) assessed as dissociation constant
# Sequence of Misshapen-like kinase 1 (Q8N4C8 whole entry): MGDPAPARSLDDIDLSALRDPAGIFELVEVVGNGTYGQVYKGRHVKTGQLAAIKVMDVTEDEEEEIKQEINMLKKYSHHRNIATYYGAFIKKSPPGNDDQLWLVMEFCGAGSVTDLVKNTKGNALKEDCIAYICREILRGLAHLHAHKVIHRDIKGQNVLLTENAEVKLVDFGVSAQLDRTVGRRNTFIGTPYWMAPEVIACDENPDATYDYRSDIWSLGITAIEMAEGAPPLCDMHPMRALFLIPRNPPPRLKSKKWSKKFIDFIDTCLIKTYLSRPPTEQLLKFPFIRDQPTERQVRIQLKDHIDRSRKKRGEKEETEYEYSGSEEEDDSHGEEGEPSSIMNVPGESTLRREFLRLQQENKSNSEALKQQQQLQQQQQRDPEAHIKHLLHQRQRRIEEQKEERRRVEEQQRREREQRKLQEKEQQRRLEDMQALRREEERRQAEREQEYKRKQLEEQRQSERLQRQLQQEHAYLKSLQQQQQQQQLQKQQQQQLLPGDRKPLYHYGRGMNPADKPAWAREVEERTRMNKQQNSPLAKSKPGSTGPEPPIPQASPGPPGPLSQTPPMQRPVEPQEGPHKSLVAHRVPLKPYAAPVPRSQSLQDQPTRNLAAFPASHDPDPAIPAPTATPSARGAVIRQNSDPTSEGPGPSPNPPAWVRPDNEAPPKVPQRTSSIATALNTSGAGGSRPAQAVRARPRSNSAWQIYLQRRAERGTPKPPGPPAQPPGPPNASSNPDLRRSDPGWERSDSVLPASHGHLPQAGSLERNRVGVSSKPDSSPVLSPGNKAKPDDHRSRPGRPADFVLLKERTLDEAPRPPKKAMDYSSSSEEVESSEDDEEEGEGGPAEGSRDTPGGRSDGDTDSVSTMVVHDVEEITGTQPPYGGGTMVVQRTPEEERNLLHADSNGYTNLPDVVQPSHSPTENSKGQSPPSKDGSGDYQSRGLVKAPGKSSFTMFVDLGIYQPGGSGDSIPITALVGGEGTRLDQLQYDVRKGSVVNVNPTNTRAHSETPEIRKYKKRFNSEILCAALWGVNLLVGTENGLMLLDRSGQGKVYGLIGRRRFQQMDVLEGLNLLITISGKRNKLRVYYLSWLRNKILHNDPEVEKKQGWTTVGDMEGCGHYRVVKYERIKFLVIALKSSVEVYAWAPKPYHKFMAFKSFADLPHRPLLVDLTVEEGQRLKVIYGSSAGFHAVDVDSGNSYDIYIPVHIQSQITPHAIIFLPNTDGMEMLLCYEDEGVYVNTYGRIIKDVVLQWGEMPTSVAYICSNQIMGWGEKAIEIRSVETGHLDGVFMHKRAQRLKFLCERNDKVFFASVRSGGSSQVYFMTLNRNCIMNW
# JeKo-1 = assay: Antiproliferative activity against human JeKo-1 cells assessed as cell growth inhibition incubated for 96 hrs by MTS assay; type: functional, cell-based; conditions: JeKo-1, 96 h
# COLO 320DM = assay: Antiproliferative activity against human COLO 320DM cells assessed as cell growth inhibition incubated for 96 hrs by crystal violet staining
# [6] = Clearance in male CD1 mouse blood at 0.5 mg/kg, iv measured after 24 hrs by LC/-MS/MS analysis; type: ADME, organism-based; in short: as §1
# U2OS = assay: Antiproliferative activity against human U2OS cells assessed as cell growth inhibition incubated for 96 hrs by MTS assay; type: functional, cell-based
# TMD8 = assay: Antiproliferative activity against human TMD8 cells assessed as cell growth inhibition incubated for 96 hrs by MTS assay; type: functional, cell-based; conditions: TMD8, 96 h
# [7] = Antiproliferative activity against human NCI-H2110 cells assessed as cell growth inhibition incubated for 96 hrs by crystal violet staining; conditions: NCI-H2110, 96 h
# [8] = Antiproliferative activity against human HeLa-MaTu cells assessed as cell growth inhibition incubated for 96 hrs by crystal violet staining
# A673 = assay: Antiproliferative activity against human A673 cells assessed as cell growth inhibition incubated for 96 hrs by MTS assay; type: functional, cell-based; conditions: A673, 96 h
# DU-145 = assay: Antiproliferative activity against human DU-145 cells assessed as cell growth inhibition incubated for 96 hrs by MTS assay; type: functional, cell-based; conditions: DU-145, 96 h
# NCI-H23 = assay: Antiproliferative activity against human NCI-H23 cells assessed as cell growth inhibition incubated for 96 hrs by crystal violet staining; conditions: NCI-H23, 96 h
# NCI-H1373 = assay: Antiproliferative activity against human NCI-H1373 cells assessed as cell growth inhibition incubated for 96 hrs by crystal violet staining; conditions: NCI-H1373, 96 h
# NCI-H1155 = assay: Antiproliferative activity against human NCI-H1155 cells assessed as cell growth inhibition incubated for 96 hrs by crystal violet staining; conditions: NCI-H1155, 96 h
# MSTO-211H = assay: Antiproliferative activity against human MSTO-211H cells assessed as cell growth inhibition incubated for 96 hrs by crystal violet staining
# OV-90 = assay: Antiproliferative activity against human OV-90 cells assessed as cell growth inhibition incubated for 96 hrs by crystal violet staining; conditions: OV-90, 96 h
# Caov-3 cell line = assay: Antiproliferative activity against human Caov-3 cell line assessed as cell growth inhibition incubated for 96 hrs by crystal violet staining; conditions: Caov-3, 96 h
# HT1197 = assay: Antiproliferative activity against human HT1197 cells assessed as cell growth inhibition incubated for 96 hrs by MTS assay; type: functional, cell-based; conditions: HT1197, 96 h
# OCI-LY19 = assay: Antiproliferative activity against human OCILY19 cells assessed as cell growth inhibition incubated for 96 hrs by MTS assay; type: functional, cell-based; conditions: OCI-LY19, 96 h
# NCI-H647 = assay: Antiproliferative activity against human NCI-H647 cells assessed as cell growth inhibition incubated for 96 hrs by MTS assay; type: functional, cell-based; conditions: NCI-H647, 96 h
# A549 = assay: Antiproliferative activity against human A549 cells assessed as cell growth inhibition incubated for 96 hrs by crystal violet staining; conditions: A549, 96 h
# OPM-2 = assay: Antiproliferative activity against human OPM-2 cells assessed as cell growth inhibition incubated for 96 hrs by crystal violet staining; conditions: OPM-2, 96 h
# HT-1376 = assay: Antiproliferative activity against human HT-1376 cells assessed as cell growth inhibition incubated for 96 hrs by MTS assay; type: functional, cell-based; conditions: HT-1376, 96 h
# [9] = Cmax in female NMRI mouse plasma at 1 mg/kg, po measured after 24 hrs by LC/-MS/MS analysis
# NCI-H2228 = assay: Antiproliferative activity against human NCI-H2228 cells assessed as cell growth inhibition incubated for 96 hrs by crystal violet staining; conditions: NCI-H2228, 96 h
# HT-1080 = assay: Antiproliferative activity against human HT-1080 cells assessed as cell growth inhibition incubated for 96 hrs by MTS assay; type: functional, cell-based; conditions: HT-1080, 96 h
smiles,measurement,setting,value
COc1cc(S(C)(=O)=O)ccc1Nc1nc2ccc(-c3ccc(NC(=O)[C@H](C)c4ccc(F)cc4)cc3)cn2n1 [BAY-1161909],MED,[1],80%
same,Vd,[2],3.4 L/kg
same,bioavailability,[3],59%
same,IC50,CAL-33,110 nM
same,Tmax,[4],4 h
same,IC50,FaDu,270 nM
same,IC50,NCI-H28,110 nM
same,Kd,[5],40000 nM
same,IC50,RT-112,83 nM
same,Kd,Misshapen-like kinase 1,40000 nM
same,IC50,JeKo-1,65 nM
same,IC50,COLO 320DM,110 nM
same,clearance,[6],11.5 mL/min/kg
same,IC50,U2OS,550 nM
same,IC50,TMD8,240 nM
same,IC50,[7],280 nM
same,IC50,[8],200 nM
same,IC50,A673,93 nM
same,IC50,DU-145,160 nM
same,IC50,NCI-H23,91 nM
same,IC50,NCI-H1373,190 nM
same,IC50,NCI-H1155,1400 nM
same,IC50,MSTO-211H,70 nM
same,IC50,OV-90,150 nM
same,IC50,Caov-3 cell line,98 nM
same,IC50,HT1197,> 3000 nM
same,IC50,OCI-LY19,61 nM
same,IC50,NCI-H647,570 nM
same,IC50,A549,130 nM
same,IC50,OPM-2,130 nM
same,IC50,HT-1376,3000 nM
same,Cmax,[9],120 ng/mL
same,IC50,NCI-H2228,> 3000 nM
same,IC50,HT-1080,450 nM
